Publication PMC11297572 (International Journal of Nanomedicine, 2024)
≈ marks a conversion by molar mass, not a printed value. Entries after “also recorded” stand apart in the source; their conditions may differ.

What was measured:
[1] = tested on: A549 subcutaneous transplanted tumor; assay: HE staining of tumor tissues; type: in vivo, nude mice; conditions: tumor tissue after 21 days
Method in brief: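 Subcutaneous tumors were excised after 21 days of treatment once the surviving mice were killed. Tissue was washed twice in 0.9% saline, fixed in 4% paraformaldehyde, dehydrated, paraffin-embedded and sectioned. Sections were stained with hematoxylin and eosin and assessed for pathology. All procedures were done blind.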

Ki67 = assay: Immunohistochemistry of Ki67 in tumor tissues; type: in vivo, nude mice; conditions: tumor tissue after 21 days
Method in brief: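 Tumors were taken at the end of the 21-day study and fixed in 4% paraformaldehyde for 24 h. They were dehydrated in absolute alcohol, paraffin-embedded and sectioned. Antigen retrieval was 5 min at high temperature in 0.01 M citrate buffer, pH 6.0. Primary antibody (1:200) was applied overnight at 4 °C, then secondary antibody for 30 min at 37 °C. Sections were developed with DAB, counterstained with hematoxylin and imaged. Scoring was blind.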

[2] = tested on: heart, liver, kidney and lung tissues; assay: HE staining of organs; type: in vivo; conditions: lung of nude mice after administration
A549 cells [3] = assay: MTT growth inhibition of A549 cells; type: cell-based; conditions: Homo sapiens
Method in brief: (§1)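 Cells were grown in RPMI 1640 or DMEM with 10% FBS and 100 U/mL penicillin-streptomycin at 37 °C, 5% CO2. Log-phase cells were seeded at 3–5×10³ per well and cultured 24 h before graded drug concentrations were added. After 24 or 48 h exposure, MTT (5 mg/mL solution) was added for 3–4 h. Medium was removed, formazan dissolved in DMSO with 10 min shaking, and OD read at 490 nm. Growth inhibition rate was calculated from OD. Data are mean ± SD of triplicates.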

A549 cells [4] = assay: Apoptosis of A549 cells; type: cell-based, human; conditions: 24 h
H460 cells = assay: MTT growth inhibition of H460 cells; type: cell-based; conditions: Homo sapiens
Method in brief: as §1

[5] = tested on: A549 subcutaneous transplanted tumor; assay: In vivo antitumor efficacy in tumor-bearing nude mice; conditions: 21 days of administration
Method in brief: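 The xenograft model used A549 cells. Treatment ran for 21 days with body weight tracked against the start of dosing; n = 5 per group. At the end, surviving mice were killed and tumors were excised and weighed to calculate tumor inhibition rate.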

## CC(=O)O[C@H]1C(=O)[C@@]2(C)[C@H]([C@H](OC(=O)c3ccccc3)[C@]3(O)C[C@H](OC(=O)[C@H](O)[C@@H](NC(=O)c4ccccc4)c4ccccc4)C(C)=C1C3(C)C)[C@]1(OC(C)=O)CO[C@@H]1C[C@@H]2O [PTX, paclitaxel]
[1]
  necrosis of tumor tissue (necrotic area): approximately 20%
Ki67
  expression of Ki67 in tumor tissues: 45.88%
[2]
  pathological changes in organs (HE staining): pathological changes and tumor cell infiltration; also recorded: different degrees of pathological changes and necrosis in their hearts and livers
A549 cells [3]; A549, 24 h
  IC50: 45.9 µg/mL (≈ 53.7 µM)
A549 cells [3]; A549, 48 h
  IC50: 31.7 µg/mL (≈ 37.1 µM)
A549 cells [4]; A549, 5 μg/mL
  apoptosis rate: 3.57%
A549 cells [4]; A549, 10 μg/mL
  apoptosis rate: 7.34%
A549 cells [4]; A549, 20 μg/mL
  apoptosis rate: 16.6%
H460 cells; NCI-H460, 24 h
  IC50: 49.3 µg/mL (≈ 57.7 µM)
H460 cells; NCI-H460, 48 h
  IC50: 39.4 µg/mL (≈ 46.1 µM)
[5]; nude mice
  body weight change: gradual
[5]; tumor-bearing nude mice
  tumor inhibition rate: 29.95%
